Assay results reported in ChEMBL document CHEMBL3400013, “Synthesis and biological activity evaluation of hydrazone derivatives based on a Tröger's base skeleton” (Bioorg Med Chem, 2015).
The source made the active and inactive calls. No cut-off for these calls is given here.

Test system: BJ
Assay: Selectivity index, ratio of IC50 for human BJ cells to IC50 for human CEM-DNR cells
Type: functional
Conditions: not given

Q: For O=C(N/N=C/c1cc(F)ccc1O)c1ccc2c3c(ccc2c1)N1Cc2c(ccc4cc(C(=O)N/N=C/c5cc(F)ccc5O)ccc24)N(C3)C1, which “Ratio IC50” value is on record?
A: The value was 9.8.

Q: For Cc1ccc(O)c(/C=N/NC(=O)c2ccc3c4c(ccc3c2)N2Cc3c(ccc5cc(C(=O)N/N=C/c6cc(C)ccc6O)ccc35)N(C4)C2)c1, which “Ratio IC50” value is on record?
A: Its value is 0.1.

Test system: CEM-DNR
Assay: Selectivity index, ratio of IC50 for human MRC5 cells to IC50 for human CEM-DNR cells
Type: functional
Conditions: not given

Q: With O=C(N/N=C/c1cc(F)ccc1O)c1ccc2c3c(ccc2c1)N1Cc2c(ccc4cc(C(=O)N/N=C/c5cc(F)ccc5O)ccc24)N(C3)C1 as the molecule, how does the “Ratio IC50” value read?
A: The value was 9.8.

Q: For Cc1ccc(O)c(/C=N/NC(=O)c2ccc3c4c(ccc3c2)N2Cc3c(ccc5cc(C(=O)N/N=C/c6cc(C)ccc6O)ccc35)N(C4)C2)c1, which “Ratio IC50” value is on record?
A: Its value is 0.1.

Test system: MRC5
Assay: Selectivity index, ratio of IC50 for human MRC5 cells to IC50 for human K562-TAX cells
Type: functional
Conditions: not given

Q: For O=C(N/N=C/c1cc(F)ccc1O)c1ccc2c3c(ccc2c1)N1Cc2c(ccc4cc(C(=O)N/N=C/c5cc(F)ccc5O)ccc24)N(C3)C1, which “Ratio IC50” value is on record?
A: Its value is 17.6.

Q: Which “Ratio IC50” value does the source give for Cc1ccc(O)c(/C=N/NC(=O)c2ccc3c4c(ccc3c2)N2Cc3c(ccc5cc(C(=O)N/N=C/c6cc(C)ccc6O)ccc35)N(C4)C2)c1 here?
A: The value was 0.4.

Test system: A549
Assay: Selectivity index, ratio of IC50 for human MRC5 cells to IC50 for human A549 cells
Type: functional
Conditions: not given

Q: For O=C(N/N=C/c1cc(F)ccc1O)c1ccc2c3c(ccc2c1)N1Cc2c(ccc4cc(C(=O)N/N=C/c5cc(F)ccc5O)ccc24)N(C3)C1, which “Ratio IC50” value is on record?
A: Its value is 33.6.

Q: Which “Ratio IC50” value does the source give for Cc1ccc(O)c(/C=N/NC(=O)c2ccc3c4c(ccc3c2)N2Cc3c(ccc5cc(C(=O)N/N=C/c6cc(C)ccc6O)ccc35)N(C4)C2)c1 here?
A: Its value is 0.9.

Test system: HCT-116
Assay: Selectivity index, ratio of IC50 for human MRC5 cells to IC50 for human p53-/- HCT116 cells
Type: functional
Conditions: not given

Q: For O=C(N/N=C/c1cc(F)ccc1O)c1ccc2c3c(ccc2c1)N1Cc2c(ccc4cc(C(=O)N/N=C/c5cc(F)ccc5O)ccc24)N(C3)C1, which “Ratio IC50” value is on record?
A: Its value is 51.

Q: With Cc1ccc(O)c(/C=N/NC(=O)c2ccc3c4c(ccc3c2)N2Cc3c(ccc5cc(C(=O)N/N=C/c6cc(C)ccc6O)ccc35)N(C4)C2)c1 as the molecule, how does the “Ratio IC50” value read?
A: Its value is 1.1.

Test system: A549
Assay: Cytostatic activity against human A549 cells after 72 hrs by MTT assay
Type: functional, cell-based
Conditions: A549, 72 h
Outline: (§1)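 Cells were seeded at 25,000–30,000 per well and pre-incubated for 24 h at 37°C in 5% CO2. Four-fold compound dilutions were added in duplicate and incubated for 72 h. MTT was added for 1–4 h, and formazan was dissolved in 10% aq SDS (pH 5.5) overnight at 37°C. OD was read at 540 nm. IC50 came from dose-response curves, mean ± SD of eight independent experiments.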

Q: With O=C(N/N=C/c1cc(F)ccc1O)c1ccc2c3c(ccc2c1)N1Cc2c(ccc4cc(C(=O)N/N=C/c5cc(F)ccc5O)ccc24)N(C3)C1 as the molecule, how does the IC50 read?
A: Its IC50 is 1240 nM.

Q: For Cc1ccc(O)c(/C=N/NC(=O)c2ccc3c4c(ccc3c2)N2Cc3c(ccc5cc(C(=O)N/N=C/c6cc(C)ccc6O)ccc35)N(C4)C2)c1, which IC50 is on record?
A: Its IC50 is 540 nM.

Test system: BJ
Assay: Cytostatic activity against human BJ cells after 72 hrs by MTT assay
Type: ADME, cell-based
Conditions: not given
Outline: as §1

Q: For O=C(N/N=C/c1cc(F)ccc1O)c1ccc2c3c(ccc2c1)N1Cc2c(ccc4cc(C(=O)N/N=C/c5cc(F)ccc5O)ccc24)N(C3)C1, which IC50 is on record?
A: The IC50 was 54100 nM.

Q: For Cc1ccc(O)c(/C=N/NC(=O)c2ccc3c4c(ccc3c2)N2Cc3c(ccc5cc(C(=O)N/N=C/c6cc(C)ccc6O)ccc35)N(C4)C2)c1, which IC50 is on record?
A: The IC50 was 690 nM.

Test system: CCRF-CEM
Assay: Induction of apoptosis in human CCRF-CEM cells assessed as apoptotic cells at 5 times IC50 after 24 hrs by propidium iodide staining-based flow cytometry
Type: functional
Conditions: not given
Outline: (§2)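 Cells were then fixed in 70% ethanol, washed in hypotonic citrate buffer, treated with RNase (50 µg/mL) and stained with propidium iodide. Flow cytometry used a 488 nm laser. Apoptosis was scored as the percentage of particles with propidium content below G0/G1.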

Q: For O=C(N/N=C/c1cc(F)ccc1O)c1ccc2c3c(ccc2c1)N1Cc2c(ccc4cc(C(=O)N/N=C/c5cc(F)ccc5O)ccc24)N(C3)C1, which Activity is on record?
A: The Activity was 58.01%.

Q: For Cc1ccc(O)c(/C=N/NC(=O)c2ccc3c4c(ccc3c2)N2Cc3c(ccc5cc(C(=O)N/N=C/c6cc(C)ccc6O)ccc35)N(C4)C2)c1, which Activity is on record?
A: Its Activity is 54.07%.

Test system: CCRF-CEM
Assay: Cell cycle arrest in human CCRF-CEM cells assessed as accumulation at G2/M phase at IC50 after 24 hrs by propidium iodide staining-based flow cytometry
Type: functional
Conditions: not given
Outline: as §2

Q: Which Activity does the source give for O=C(N/N=C/c1cc(F)ccc1O)c1ccc2c3c(ccc2c1)N1Cc2c(ccc4cc(C(=O)N/N=C/c5cc(F)ccc5O)ccc24)N(C3)C1 here?
A: Its Activity is 13.05%.

Q: Which Activity does the source give for Cc1ccc(O)c(/C=N/NC(=O)c2ccc3c4c(ccc3c2)N2Cc3c(ccc5cc(C(=O)N/N=C/c6cc(C)ccc6O)ccc35)N(C4)C2)c1 here?
A: The Activity was 14.65%.

Test system: CCRF-CEM
Assay: Cell cycle arrest in human CCRF-CEM cells assessed as accumulation at G2/M phase at 5 times IC50 after 24 hrs by propidium iodide staining-based flow cytometry
Type: functional
Conditions: not given
Outline: as §2

Q: Which Activity does the source give for O=C(N/N=C/c1cc(F)ccc1O)c1ccc2c3c(ccc2c1)N1Cc2c(ccc4cc(C(=O)N/N=C/c5cc(F)ccc5O)ccc24)N(C3)C1 here?
A: The Activity was 16.49%.

Q: Which Activity does the source give for Cc1ccc(O)c(/C=N/NC(=O)c2ccc3c4c(ccc3c2)N2Cc3c(ccc5cc(C(=O)N/N=C/c6cc(C)ccc6O)ccc35)N(C4)C2)c1 here?
A: Its Activity is 14.79%.

Test system: CCRF-CEM
Assay: Induction of apoptosis in human CCRF-CEM cells assessed as mitotic cells at IC50 after 24 hrs by pH3Ser10+ labeling-based flow cytometry
Type: functional
Conditions: not given

Q: For O=C(N/N=C/c1cc(F)ccc1O)c1ccc2c3c(ccc2c1)N1Cc2c(ccc4cc(C(=O)N/N=C/c5cc(F)ccc5O)ccc24)N(C3)C1, which Activity is on record?
A: The Activity was 0.3%.

Q: For Cc1ccc(O)c(/C=N/NC(=O)c2ccc3c4c(ccc3c2)N2Cc3c(ccc5cc(C(=O)N/N=C/c6cc(C)ccc6O)ccc35)N(C4)C2)c1, which Activity is on record?
A: The Activity was 1.04%.

Test system: CCRF-CEM
Assay: Induction of apoptosis in human CCRF-CEM cells assessed as inhibition of DNA synthesis at IC50 after 24 hrs by propidium iodide/BrdU staining by flow cytometry
Type: functional
Design: scale not given: the % may be the effect or the level left
Conditions: not given

Q: With O=C(N/N=C/c1cc(F)ccc1O)c1ccc2c3c(ccc2c1)N1Cc2c(ccc4cc(C(=O)N/N=C/c5cc(F)ccc5O)ccc24)N(C3)C1 as the molecule, how does the Activity read?
A: The Activity was 13.69%.

Q: With Cc1ccc(O)c(/C=N/NC(=O)c2ccc3c4c(ccc3c2)N2Cc3c(ccc5cc(C(=O)N/N=C/c6cc(C)ccc6O)ccc35)N(C4)C2)c1 as the molecule, how does the Activity read?
A: The Activity was 38.67%.

Test system: CCRF-CEM
Assay: Induction of apoptosis in human CCRF-CEM cells assessed as inhibition of DNA synthesis at 5 times IC50 after 24 hrs by propidium iodide/BrdU staining by flow cytometry
Type: functional
Design: scale not given: the % may be the effect or the level left
Conditions: not given

Q: With O=C(N/N=C/c1cc(F)ccc1O)c1ccc2c3c(ccc2c1)N1Cc2c(ccc4cc(C(=O)N/N=C/c5cc(F)ccc5O)ccc24)N(C3)C1 as the molecule, how does the Activity read?
A: The Activity was 1.54%.

Q: With Cc1ccc(O)c(/C=N/NC(=O)c2ccc3c4c(ccc3c2)N2Cc3c(ccc5cc(C(=O)N/N=C/c6cc(C)ccc6O)ccc35)N(C4)C2)c1 as the molecule, how does the Activity read?
A: The Activity was 5.17%.

Test system: CCRF-CEM
Assay: Induction of apoptosis in human CCRF-CEM cells assessed as inhibition of RNA synthesis at 5 times IC50 after 24 hrs by propidium iodide/BrU staining by flow cytometry
Type: functional
Design: scale not given: the % may be the effect or the level left
Conditions: not given

Q: For O=C(N/N=C/c1cc(F)ccc1O)c1ccc2c3c(ccc2c1)N1Cc2c(ccc4cc(C(=O)N/N=C/c5cc(F)ccc5O)ccc24)N(C3)C1, which Activity is on record?
A: The Activity was 4.37%.

Q: Which Activity does the source give for Cc1ccc(O)c(/C=N/NC(=O)c2ccc3c4c(ccc3c2)N2Cc3c(ccc5cc(C(=O)N/N=C/c6cc(C)ccc6O)ccc35)N(C4)C2)c1 here?
A: The Activity was 26.44%.

Test system: CCRF-CEM
Assay: Induction of apoptosis in human CCRF-CEM cells assessed as inhibition of RNA synthesis after 24 hrs by propidium iodide/BrU staining by flow cytometry
Type: functional, cell-based
Conditions: not given

Q: For O=C(N/N=C/c1cc(F)ccc1O)c1ccc2c3c(ccc2c1)N1Cc2c(ccc4cc(C(=O)N/N=C/c5cc(F)ccc5O)ccc24)N(C3)C1, which inhibition is on record?
A: The inhibition was “Dose-dependent effect”.

Test system: Pichia kudriavzevii
Assay: Antifungal activity against Candida crusei up to 200 uM after 24 to 48 hrs by broth microdilution method
Type: functional, organism-based
Conditions: not given

Q: Which Activity does the source give for O=C(N/N=C/c1cc(F)ccc1O)c1ccc2c3c(ccc2c1)N1Cc2c(ccc4cc(C(=O)N/N=C/c5cc(F)ccc5O)ccc24)N(C3)C1 here?
A: The Activity was “inactive”.

Q: Which Activity does the source give for Cc1ccc(O)c(/C=N/NC(=O)c2ccc3c4c(ccc3c2)N2Cc3c(ccc5cc(C(=O)N/N=C/c6cc(C)ccc6O)ccc35)N(C4)C2)c1 here?
A: The Activity was “inactive”.

Test system: not listed separately
Assay: Metal chelating activity of the compound assessed as formation of Fe3+ complex by UV-vis spectrometry
Type: physicochemical
Conditions: not given

Q: With O=C(N/N=C/c1cc(F)ccc1O)c1ccc2c3c(ccc2c1)N1Cc2c(ccc4cc(C(=O)N/N=C/c5cc(F)ccc5O)ccc24)N(C3)C1 as the molecule, how does the Activity read?
A: Its Activity is “Active”.

Q: For Cc1ccc(O)c(/C=N/NC(=O)c2ccc3c4c(ccc3c2)N2Cc3c(ccc5cc(C(=O)N/N=C/c6cc(C)ccc6O)ccc35)N(C4)C2)c1, which Activity is on record?
A: The Activity was “Active”.

Test system: not listed separately
Assay: Metal chelating activity of the compound assessed as formation of Zn2+ complex by UV-vis spectrometry
Type: physicochemical
Conditions: not given

Q: For O=C(N/N=C/c1cc(F)ccc1O)c1ccc2c3c(ccc2c1)N1Cc2c(ccc4cc(C(=O)N/N=C/c5cc(F)ccc5O)ccc24)N(C3)C1, which Activity is on record?
A: Its Activity is “Active”.

Q: For Cc1ccc(O)c(/C=N/NC(=O)c2ccc3c4c(ccc3c2)N2Cc3c(ccc5cc(C(=O)N/N=C/c6cc(C)ccc6O)ccc35)N(C4)C2)c1, which Activity is on record?
A: The Activity was “Active”.

Test system: not listed separately
Assay: Metal chelating activity of the compound assessed as formation of Mn2+ complex by UV-vis spectrometry
Type: physicochemical
Conditions: not given

Q: With O=C(N/N=C/c1cc(F)ccc1O)c1ccc2c3c(ccc2c1)N1Cc2c(ccc4cc(C(=O)N/N=C/c5cc(F)ccc5O)ccc24)N(C3)C1 as the molecule, how does the Activity read?
A: Its Activity is “Not Active”.

Q: With Cc1ccc(O)c(/C=N/NC(=O)c2ccc3c4c(ccc3c2)N2Cc3c(ccc5cc(C(=O)N/N=C/c6cc(C)ccc6O)ccc35)N(C4)C2)c1 as the molecule, how does the Activity read?
A: The Activity was “Not Active”.

Test system: Nucleic Acid
Assay: Binding affinity to DNA (unknown origin) assessed as DNA intercalation by UV-visible spectrophotometry
Type: nucleic-acid assay
Conditions: not given

Q: Which Activity does the source give for O=C(N/N=C/c1cc(F)ccc1O)c1ccc2c3c(ccc2c1)N1Cc2c(ccc4cc(C(=O)N/N=C/c5cc(F)ccc5O)ccc24)N(C3)C1 here?
A: Its Activity is “inactive”.

Q: With Cc1ccc(O)c(/C=N/NC(=O)c2ccc3c4c(ccc3c2)N2Cc3c(ccc5cc(C(=O)N/N=C/c6cc(C)ccc6O)ccc35)N(C4)C2)c1 as the molecule, how does the Activity read?
A: Its Activity is “inactive”.

Test system: Nucleic Acid
Assay: Binding affinity to DNA (unknown origin) assessed as DNA intercalation by UV-visible spectrophotometry in presence of Co2+
Type: nucleic-acid assay
Conditions: not given

Q: For O=C(N/N=C/c1cc(F)ccc1O)c1ccc2c3c(ccc2c1)N1Cc2c(ccc4cc(C(=O)N/N=C/c5cc(F)ccc5O)ccc24)N(C3)C1, which Activity is on record?
A: Its Activity is “Active”.

Q: Which Activity does the source give for Cc1ccc(O)c(/C=N/NC(=O)c2ccc3c4c(ccc3c2)N2Cc3c(ccc5cc(C(=O)N/N=C/c6cc(C)ccc6O)ccc35)N(C4)C2)c1 here?
A: Its Activity is “Active”.
